Assay results reported in ChEMBL document CHEMBL1154674, “Synthesis and evaluation of three 18F-labeled aminophenylbenzothiazoles as amyloid imaging agents” (J Med Chem, 2009).
Blank lines part the entries; values can stand above or below the compound they belong to.

Experiments:
Assay type in all cases: ADME, organism-based, Macaca mulatta
[1] = Drug level in normal rhesus monkey pons assessed as standard uptake value at 96.3 MBq, iv after 8 mins by microPET; details: in vivo
[2] = Drug level in normal rhesus monkey cerebellum assessed as standard uptake value at 96.3 MBq, iv after 47.5 mins by microPET; details: in vivo
In short: (§1)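 One normal rhesus monkey, each tracer given iv via the vena saphena (81.2, 96.3 or 109.4 MBq), with 1 day between tracer injections. Dynamic brain μPET over 180 min used frames of 5 × 60 s, 5 × 120 s, 9 × 300 s and 12 × 600 s. Images were reconstructed by filtered back projection with a RAMP filter. Regional time-activity curves were expressed as SUV.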

[3] = Drug level in normal rhesus monkey white matter assessed as standard uptake value at 96.3 MBq, iv after 37.5 mins by microPET; details: in vivo, 0.625 h
[4] = Drug level in normal rhesus monkey pons assessed as standard uptake value at 96.3 MBq, iv after 17.5 mins by microPET; details: in vivo
[5] = Drug level in normal rhesus monkey pons assessed as standard uptake value at 96.3 MBq, iv after 10 mins by microPET; details: in vivo
[6] = Drug level in normal rhesus monkey pons assessed as standard uptake value at 96.3 MBq, iv after 85 mins by microPET; details: in vivo
[7] = Drug level in normal rhesus monkey frontal cortex assessed as standard uptake value at 96.3 MBq, iv after 42.5 mins by microPET; details: in vivo
[8] = Drug level in normal rhesus monkey parietal cortex assessed as standard uptake value at 96.3 MBq, iv after 155 mins by microPET; details: in vivo
[9] = Drug level in normal rhesus monkey thalamus assessed as standard uptake value at 96.3 MBq, iv after 32.5 mins by microPET; details: in vivo
[10] = Drug level in normal rhesus monkey pons assessed as standard uptake value at 96.3 MBq, iv after 32.5 mins by microPET; details: in vivo
[11] = Drug level in normal rhesus monkey cerebellum assessed as standard uptake value at 96.3 MBq, iv after 4.5 mins by microPET; details: in vivo, 0.075 h; in short: as §1
[12] = Drug level in normal rhesus monkey parietal cortex assessed as standard uptake value at 96.3 MBq, iv after 165 mins by microPET; details: in vivo, 2.75 h
[13] = Drug level in normal rhesus monkey white matter assessed as standard uptake value at 96.3 MBq, iv after 52.5 mins by microPET; details: in vivo, 0.875 h
[14] = Drug level in normal rhesus monkey pons assessed as standard uptake value at 96.3 MBq, iv after 1.5 mins by microPET; details: in vivo, 0.025 h
[15] = Drug level in normal rhesus monkey pons assessed as standard uptake value at 109.4 MBq, iv after 75 mins by microPET; details: in vivo, 1.25 h
[16] = Drug level in normal rhesus monkey thalamus assessed as standard uptake value at 109.4 MBq, iv after 52.5 mins by microPET; details: in vivo, 0.875 h
[17] = Drug level in normal rhesus monkey white matter assessed as standard uptake value at 109.4 MBq, iv after 111 mins by microPET; details: in vivo
[18] = Drug level in normal rhesus monkey thalamus assessed as standard uptake value at 109.4 MBq, iv after 93 mins by microPET; details: in vivo, 1.55 h
[19] = Drug level in normal rhesus monkey cerebellum assessed as standard uptake value at 109.4 MBq, iv after 22.5 mins by microPET; details: in vivo, 0.375 h
In short: (§2)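 One normal rhesus monkey received each tracer via the vena saphena, with 1 day between injections. Dynamic μPET ran 180 min for 18F tracers (5×60 s, 5×120 s, 9×300 s, 12×600 s) and 90 min for the 11C tracer (5×60 s, 5×120 s, 9×300 s, 3×600 s). Filtered back-projection reconstruction (RAMP filter) was used. Time-activity curves were drawn to give regional SUV.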

[20] = Drug level in normal rhesus monkey parietal cortex assessed as standard uptake value at 109.4 MBq, iv after 52.5 mins by microPET; details: in vivo, 0.875 h
[21] = Drug level in normal rhesus monkey pons assessed as standard uptake value at 81.2 MBq, iv after 8 mins by microPET; details: in vivo
[22] = Drug level in normal rhesus monkey white matter assessed as standard uptake value at 81.2 MBq, iv after 85 mins by microPET; details: in vivo
[23] = Drug level in normal rhesus monkey white matter assessed as standard uptake value at 81.2 MBq, iv after 155 mins by microPET; details: in vivo
[24] = Drug level in normal rhesus monkey thalamus assessed as standard uptake value at 81.2 MBq, iv after 1.5 mins by microPET; details: in vivo, 0.025 h
[25] = Drug level in normal rhesus monkey pons assessed as standard uptake value at 81.2 MBq, iv after 22.5 mins by microPET; details: in vivo, 0.375 h
[26] = Drug level in normal rhesus monkey cerebellum assessed as standard uptake value at 81.2 MBq, iv after 115 mins by microPET; details: in vivo; in short: as §1
[27] = Drug level in normal rhesus monkey cerebellum assessed as standard uptake value at 81.2 MBq, iv after 57.5 mins by microPET; details: in vivo; in short: as §1
[28] = Drug level in normal rhesus monkey thalamus assessed as standard uptake value at 81.2 MBq, iv after 3.5 mins by microPET; details: in vivo
[29] = Drug level in normal rhesus monkey pons assessed as standard uptake value at 81.2 MBq, iv after 32.5 mins by microPET; details: in vivo
[30] = Drug level in normal rhesus monkey thalamus assessed as standard uptake value at 152.9 MBq, iv after 75 mins by microPET; details: in vivo, 1.25 h
[31] = Drug level in normal rhesus monkey cerebellum assessed as standard uptake value at 152.9 MBq, iv after 52.5 mins by microPET; details: in vivo, 0.875 h; in short: as §2
[32] = Drug level in normal rhesus monkey white matter assessed as standard uptake value at 152.9 MBq, iv after 1.5 mins by microPET; details: in vivo, 0.025 h
[33] = Drug level in normal rhesus monkey pons assessed as standard uptake value at 152.9 MBq, iv after 57.5 mins by microPET; details: in vivo
[34] = Drug level in normal rhesus monkey parietal cortex assessed as standard uptake value at 152.9 MBq, iv after 12 mins by microPET; details: in vivo, 0.2 h
[35] = Drug level in normal rhesus monkey thalamus assessed as standard uptake value at 152.9 MBq, iv after 85 mins by microPET; details: in vivo
[36] = Drug level in normal rhesus monkey frontal cortex assessed as standard uptake value at 152.9 MBq, iv after 37.5 mins by microPET; details: in vivo, 0.625 h
In short: (§3)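 Single normal rhesus monkey; tracer given iv via the vena saphena, 1 day apart from the other tracer injections. Dynamic μPET ran 90 min (5×60 s, 5×120 s, 9×300 s, 3×600 s). Images were reconstructed by filtered back projection with a RAMP filter. Regional time-activity curves were expressed as SUV.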

[37] = Drug level in normal rhesus monkey frontal cortex assessed as standard uptake value at 152.9 MBq, iv after 2.5 mins by microPET; details: in vivo; in short: as §3
[38] = Drug level in normal rhesus monkey parietal cortex assessed as standard uptake value at 152.9 MBq, iv after 47.5 mins by microPET; details: in vivo

- SUV [1]: 1.44
- SUV [2]: 1.23
- SUV [3]: 1.46
- SUV [4]: 1.51
- SUV [5]: 1.57
- SUV [6]: 2.06
- SUV [7]: 1.96
- SUV [8]: 1.23
- SUV [9]: 2.33
- SUV [10]: 1.67
- SUV [11]: 1.63
- SUV [12]: 1.18
- SUV [13]: 1.4
- SUV [14]: 0.8
Compound: CN(C)c1ccc2nc(-c3ccc([18F])cc3)sc2c1

- SUV [15]: 4.79
- SUV [16]: 5.41
- SUV [17]: 3.82
- SUV [18]: 5.05
- SUV [19]: 4.4
- SUV [20]: 4.38
Compound: Nc1ccc2nc(-c3ccc([18F])cc3)sc2c1

- SUV [21]: 5.089
- SUV [22]: 3.871
- SUV [23]: 4.236
- SUV [24]: 2.705
- SUV [25]: 5.688
- SUV [26]: 1.715
- SUV [27]: 2.522
- SUV [28]: 3.83
- SUV [29]: 5.714
Compound: CNc1ccc2nc(-c3ccc([18F])cc3)sc2c1

- SUV [30]: 0.731
- SUV [31]: 0.813
- SUV [32]: 0.292
- SUV [33]: 0.95
- SUV [34]: 2.062
- SUV [35]: 0.672
- SUV [36]: 0.912
- SUV [37]: 1.133
- SUV [38]: 0.862
Compound: [11CH3]Nc1ccc(-c2nc3ccc(O)cc3s2)cc1 [PITTSBURGH COMPOUND B]
